Results as given in ChEMBL document CHEMBL1154166, “Crystallographic study of a novel subnanomolar inhibitor provides insight on the binding interactions of alkenyldiarylmethanes with human immunodeficiency virus-1 reverse transcriptase” (J Med Chem, 2009).

Legend:
[1] = tested on: Human immunodeficiency virus 2; assay: Antiviral activity against HIV2 ROD infected in human MT4 cells assessed as inhibition of virus-induced cytopathic effect by MTT assay; type: functional, organism-based
Method in brief: (§1)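 Infected MT-4 cells (HIV-1 IIIB or HIV-2 ROD), protection from viral cytopathic effect read by MTT assay; EC50 = concentration giving 50% inhibition of cytopathic effect. CC50 from mock-infected MT-4 cells.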

[2] = tested on: Human immunodeficiency virus 1; assay: Antiviral activity against HIV1 RF infected in human CEM-SS cells assessed as inhibition of virus-induced cytopathic effect by XTT assay; type: functional, organism-based; settings: Human immunodeficiency virus 1, RF
Method in brief: (§2)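 XTT cytoprotection readout in CEM-SS cells infected with HIV-1 RF or with HIV-1 NL4-3 carrying RT K103N or Y181C. EC50 is the concentration giving 50% inhibition of virus-induced cytopathic effect.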

[3] = tested on: Human immunodeficiency virus 1; assay: Antiviral activity against NNRTI-resistant HIV1 NL4-3 with reverse transcriptase K103N mutation infected in human CEM-SS cells assessed as inhibition of virus-induced cytopathic effect by XTT assay; type: functional, organism-based; settings: Human immunodeficiency virus 1, NL4-3, CEM-SS; method in brief: as §2
[4] = tested on: Human immunodeficiency virus 1; assay: Antiviral activity against NNRTI-resistant HIV1 NL4-3 with reverse transcriptase Y181C mutation infected in human CEM-SS cells assessed as inhibition of virus-induced cytopathic effect by XTT assay; type: functional, organism-based; settings: Human immunodeficiency virus 1, NL4-3, CEM-SS; method in brief: as §2
[5] = (§3) Cytotoxicity against human MT4 cells; type: cell-based; settings: MT4 cells
Method in brief: (§4)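 Mock-infected MT-4 cells, handled alongside the MTT antiviral assay run with HIV-1 IIIB and HIV-2 ROD. CC50 is the concentration causing death of 50% of cells.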

[6] = (§5) Stability in rat plasma; type: ADME, cell-free
Method in brief: (§6)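 Compound incubated in reconstituted rat plasma with 1,1-diphenylethylene internal standard; remaining compound quantified by reversed-phase C18 HPLC, 8:2 acetonitrile-water, column at room temperature; half-life per replicate from regression of concentration versus time, averaged over two replicates.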

[7] = (§7) Cytotoxicity against human CEM-SS cells; type: cell-based; settings: CEM-SS cells
Method in brief: (§8)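 Mock-infected CEM-SS cells, handled alongside the XTT antiviral assay. CC50 is the concentration causing death of 50% of cells.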

MT4 = assay: as §3; type: cell-based; settings: mt4; method in brief: as §4
Plasma = assay: as §5; type: ADME, cell-free; method in brief: as §6
[8] = target: Human immunodeficiency virus type 1 reverse transcriptase (Human immunodeficiency virus 1, UniProt Q72547); assay: Inhibition of HIV1 reverse transcriptase p66/p51 using poly(rC)-oligo)dG) as template
Method in brief: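 Purified recombinant HIV-1 RT p66/51 heterodimer; poly(rC)·oligo(dG) homopolymer template/primer; activity measured as 32P-labeled […] incorporated into nascent DNA across increasing inhibitor concentrations; IC50 derived.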

CEM-SS = assay: as §7; type: cell-based; settings: cem-ss; method in brief: as §8
[9] = tested on: Human immunodeficiency virus 1; assay: Antiviral activity against HIV1 3B infected in human MT4 cells assessed as inhibition of virus-induced cytopathic effect by MTT assay; type: functional, organism-based; settings: Human immunodeficiency virus 1, 3B; method in brief: as §1

| Compound | EC50 [1] | EC50 [2] | EC50 [3] | EC50 [4] | CC50 [5] | half-life [6] | CC50 [7] | CC50 (MT4) | t1/2 (Plasma) | IC50 [8] | CC50 (CEM-SS) | EC50 [9] |
| --- | --- | --- | --- | --- | --- | --- | --- | --- | --- | --- | --- | --- |
| COC(=O)CCCC=C(c1cc(Br)c(OC)c(C(=O)OC)c1)c1cc(Br)c(OC)c(C(=O)OC)c1 | Not Active | 100 nM | 420 nM | 6100 nM |  |  |  |  |  |  |  |  |
| COC(=O)CCCC=C(c1cc(C#N)c(OC)c(C(=O)OC)c1)c1cc(C#N)c(OC)c(C(=O)OC)c1 | Not Active | 700 nM |  |  | > 100000 nM | 12.4 min | 17000 nM |  |  |  |  |  |
| COC(=O)CCC/C=C(\c1cc(C)c(OC)c(C(=O)OC)c1)c1cc(C)c2oc(=O)n(C)c2c1 | Not Active |  |  |  |  |  |  |  |  |  |  |  |
| COc1c(C)cc(/C(=C\CCCc2nnc(C)o2)c2cc(C)c3oc(=O)n(C)c3c2)cc1C(=O)SC | Not Active | 70 nM | > 100000 nM | > 100000 nM |  |  |  | 3900 nM | 238 min | < 1 nM | 3000 nM | 180 nM |
| Cc1ccnc2c1NC(=O)c1cccnc1N2C1CC1 [NEVIRAPINE] |  |  | 600 nM | 800 nM |  |  |  |  |  |  |  |  |
